# Laboratory results as given in ChEMBL document CHEMBL4017520, “Discovery, Structure-Activity Relationship, and Antiparkinsonian Effect of a Potent and Brain-Penetrant Chemical Series of Positive Allosteric Modulators of Metabotropic Glutamate Receptor 4” (J Med Chem, 2017).
# Test: Tmax in Sprague-Dawley rat plasma at 30 mg/kg, ip administered as single dose by LC-MS/MS analysis
# Assay type: ADME, organism-based
# Outline: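 Single-dose plasma PK after ip (10 or 30 mg/kg) or oral (10 mg/kg) dosing in rats, and oral 10 mg/kg dosing in mice. […] Values are mean ±SEM of 3 rats or 2 mice.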
compound,measurement,value
O/N=c1\cc(-c2cc3cccn3cn2)oc2ccc(OCCN3CCOCC3)cc12,Tmax,15 min
